The results in this text go back to ChEMBL document CHEMBL3271961, “Dibenztroponeacetic and -propionic acids. Potent new antiinflammatory agents” (1977).

The test system of assay [1] is Mus musculus. Kind of assay: Analgesic activity in po dosed mouse assessed as inhibition of phenylquinone-induced writhing measured up to 10 mins relative to aspirin. The assay is classed as functional. The procedure, abridged:
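Male mice, 18-20 g, dosed orally in aqueous vehicle at time zero. Writhing induced 20 min later by ip injection of 0.25 mL 0.02% phenylquinone, then counted over the next 10 min. Groups of usually 8-10 mice. Aspirin standard given at 16.5, 50 and 150 mg/kg. Relative potency determined graphically or by Finney's methods.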
A general note: Writhing tests count abdominal constrictions after an irritant is injected.

Assay [2] concerns Rattus norvegicus. Nature of the assay: Antiinflammatory activity in rat assessed as inhibition of carrageenan-induced paw edema administered into pad of right hind paw 1 hr before carrageenan challenge measured after 4 hrs relative to phenylbutazone. The settings on record: in the assay text read “administered po” for “administered into pad of right hind paw”. The class given is functional. The procedure, abridged: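 Female rats, 80-90 g, gavaged with test material in 1 mL aqueous vehicle. One hour later, 0.05 mL of 1% carrageenan in 0.9% NaCl injected into the right hind paw pad. Rats killed 4 h after dosing. Both hind paws weighed, and the percent weight increase of the inflamed paw calculated. Six rats per group. Phenylbutazone standard usually at 3.6, 11 and 33 mg/kg.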

The subject of assay [3] is Rattus norvegicus. Nature of the assay: Antiarthritic activity in po dosed rat assessed as inhibition of adjuvant-induced arthritis administered twice daily for 17 days measured on day 18 relative to indomethacin.
Assay [4] has as its system Rattus norvegicus. Kind of assay: Antiinflammatory activity in po dosed rat assessed as inhibition of carrageenan immersed cotton pellet-induced granuloma administered daily once for 7 days measured one day after last dose relative to indomethacin. The class given is functional. The procedure, abridged:
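Two 50-mg cotton pellets, soaked 24 h in 1% carrageenan, dried, then dipped in 1% penicillin G/1% streptomycin, implanted sc dorso-lumbar in 180-200 g rats (one sex per test). Daily oral dosing for 7 days. Next day, pellets with granulomas removed, dried 24 h at 100 °C, weighed. Usually nine rats/group. Indomethacin standard at 0.5, 1, 2, 4 mg/kg/day.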

Regarding `COC(=O)Cc1ccc2c(=O)c3ccccc3ccc2c1`, the Ratio is under 1 in assay [1] and 3 in assay [2]. As for `CC(C(=O)[O-])c1ccc2c(=O)c3ccccc3ccc2c1.[Na+]` (stereo not drawn), the Ratio in assay [2] was determined as 62. Still for that read-out and setting: the result for `CC(C)(C(=O)O)c1ccc2c(=O)c3ccccc3ccc2c1` reads 0.5. Consider `C=C(C(=O)O)c1ccc2c(=O)c3ccccc3ccc2c1`, for which the Ratio turned out to be 1 in assay [1] and 4 in assay [2]. `COC(=O)C(C)c1ccc2c(=O)c3ccccc3ccc2c1` (stereo not drawn): the results for the Ratio in assay [2] and in assay [3] were 15 and 2, respectively. For the compound `O=C(O)Cc1ccc2c(=O)c3ccccc3ccc2c1`, the Ratio in assay [1] turned out to be 2; in assay [2], 6; in assay [3] it was 0.1; in assay [4], 0.1.

For the compound `CC(C(=O)O)c1ccc2c(=O)c3ccccc3ccc2c1` (racemic), the Ratio worked out at 12 in assay [1] and 44 in assay [2]. On the same counts, the results for `CCC(C(=O)O)c1ccc2c(=O)c3ccccc3ccc2c1` (racemic) are 2 and 7. On the same counts, the results for `COC(=O)C(C)c1ccc2c(=O)c3ccccc3ccc2c1` (racemic) are 2 and 11.

As for `CC(C)CCOC(=O)C(C)c1ccc2c(=O)c3ccccc3ccc2c1` (racemic), the Ratio was 1.7 in assay [1] and 6 in assay [2].

On to `CCCCCCCCCCCCOC(=O)C(C)c1ccc2c(=O)c3ccccc3ccc2c1` (racemic), for which the Ratio in assay [1] was under 0.5; in assay [2], 15. The matching figures for `CCCCCCCCCCCCCCCCCCCCOC(=O)C(C)c1ccc2c(=O)c3ccccc3ccc2c1` (racemic): under 0.5 and “<=1”. The matching figures for `CC(C(=O)OCCN(C)C)c1ccc2c(=O)c3ccccc3ccc2c1` (racemic): 7 and 30.

For the compound `CCN(C)CCOC(=O)C(C)c1ccc2c(=O)c3ccccc3ccc2c1` (racemic), the Ratio in assay [1] is under 2; in assay [2] it was 20. On the same counts, the results for `CCN(CC)CCOC(=O)C(C)c1ccc2c(=O)c3ccccc3ccc2c1.Cl` (racemic) are 10 and 14.

`CC(C(=O)OCCN1CCCCC1)c1ccc2c(=O)c3ccccc3ccc2c1` (racemic): the values for the Ratio in assay [1] and in assay [2] were under 2 and 15, respectively. On to `CC(C(=O)OCCN1CCOCC1)c1ccc2c(=O)c3ccccc3ccc2c1.Cl` (racemic), for which the Ratio is under 1 in assay [1] and 9 in assay [2].

As for `CC(C(=O)OCCCCN(C)C)c1ccc2c(=O)c3ccccc3ccc2c1` (racemic), the Ratio is on record as under 3 in assay [1] and 7 in assay [2]. The matching figures for `CC(O)(C(=O)O)c1ccc2c(=O)c3ccccc3ccc2c1` (racemic): 1.5 and under 0.5.

Consider `CC(C(=O)O)c1ccc2c(=O)c3ccccc3ccc2c1` (single isomer, unassigned; (+)), for which the Ratio in assay [1] was determined as 20; in assay [2], 68.

As for `CC(C(=O)OCCN(C)C)c1ccc2c(=O)c3ccccc3ccc2c1` (single isomer, unassigned; (+)), the Ratio in assay [2] is given as 45. As to `CC(C(=O)O)c1ccc2c(=O)c3ccccc3ccc2c1` (single isomer, unassigned; (-)), the Ratio in assay [1] and in assay [2] was 1.5 each time.
